Source: PubChem (several laboratories)
Compounds with a hit are over-represented: about 5.1% of the library has one in this group of screens.
STAT3 activator: IL-6 driven STAT3 reporter potentiators, primary screen, U3A cells, luciferase, luminescence, MLSCN library. IL-6 STAT3-luciferase reporter; 100% = signal with IL-6 EC80 alone. activation (% of control), % at 5.6 µM. actives 0.91% (n = 190,000). AID 871, 2007;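 active = activation above the screen-wide mean of compound activation plus 3 SD, cut at about 130% in these data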;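 note: 0% = background luminescence of wells with medium and substrate only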
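Material: STAT3-luciferase reporter U3A cells; Probe or stimulus: IL-6 (33 ng/mL); Incubation: compound pre-incubation 1 h before IL-6, then 6 h stimulation at 37 °C; Technique: luminescence from STAT3-driven luciferase reporter; Evaluation: % activation versus median of IL-6-stimulated wells; Controls: IL-6-only high control.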
STAT1 act: STAT1 signaling activators, primary screen, cell-based, HTS, luciferase reporter | activation (% of control), % at 5.5 µM | AID 932, 2007 | NIH 3T3 STAT1-luciferase reporter, IFN-gamma, luminescence; 100% = IFN-gamma alone, no compound | actives 2.6% (n = 200,000);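 active = activation above the screen-wide mean activation plus 3 SD, cut at about 130% in these data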;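 note: raw ratio to IFN-gamma control signal so 100% means no change and 0% no light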
STAT3 inh: IL-6 driven STAT3 reporter inhibitors, primary screen, U3A cells, luciferase, luminescence, MLSCN library; IL-6 STAT3-luciferase reporter; host cell line lacks STAT1; AID 862, 2007; inhibition, % at 5.5 µM; actives 0.89% (n = 190,000);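 active = inhibition above the mean inhibition across all screened compounds plus 3 SD, cut at about 44% in these data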;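 note: 0% = DMSO only wells and 100% = 100 µM nifuroxazide control wells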
STAT1 blocker: STAT1 signaling inhibitors, primary screen, cell-based, HTS, luciferase reporter | NIH 3T3 STAT1-luciferase reporter, IFN-gamma, luminescence | inhibition, % at 5.5 µM | actives 0.35% (n = 200,000);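 active = inhibition above a set limit, the mean inhibition across all tested compounds plus 3 SD, cut at about 34% in these data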;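 note: 0% = IFN-gamma with DMSO and 100% = IFN-gamma with 300 µM nifuroxazide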
APP 5'UTR act: activators of APP 5'UTR luciferase reporter, primary screen, SH-SY5Y cells; AID 1276, 2008; actives 1% (n = 190,000); SH-SY5Y APP 5'UTR luciferase reporter, luminescence; zero percent = DMSO vehicle wells; activation, % at 2 µM;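 active = activation above a set limit, based on mean plus 3 SD of controls, cut at about 140% in these data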
NF-kB expr up: activators of NF-kB expression in neurons, primary screen, cell-based, HTS; human neuronal cells, NF-kB reporter expression; active compounds read high; actives 1.6% (n = 190,000); AID 1239, 2008; fold change at 12.5 µM; in the data active = fold change above about 3.3
* hit, by the source's call.

How did COc1ccc(-c2nnc(SCC#N)o2)cc1 do in these assays?
STAT3 activator: 89; STAT1 act: 104; STAT3 inh: 17; STAT1 blocker: -4; APP 5'UTR act: -7; NF-kB expr up: 1.5

How did Cc1ccc(NC(=O)CN(C)C(=O)CSc2nnc(C(F)(F)F)n2C)cc1 do in these assays?
STAT3 activator: 104; STAT1 act: 107; STAT3 inh: 2; STAT1 blocker: -10; APP 5'UTR act: -12; NF-kB expr up: 1.1

What do the screens show for `CN(C)/C=C/C1=CC(=O)CC(C)(C)C1`?
STAT3 activator: 94; STAT1 act: 102; STAT3 inh: 8; STAT1 blocker: -1; APP 5'UTR act: 13; NF-kB expr up: 1

Results for O=C(c1ccc(Cl)c(S(=O)(=O)N2CCOCC2)c1)N1CCN(Cc2ccccc2)CC1 ?
STAT3 activator: 101; STAT1 act: 100; STAT3 inh: 0; STAT1 blocker: 2; APP 5'UTR act: 1; NF-kB expr up: 1.2

What do the screens show for `CCOCCOCCC(C(=O)OCC)P(=O)(c1ccccc1)c1ccccc1` (centres undefined)?
STAT3 activator: 98; STAT1 act: 99; STAT3 inh: 3; STAT1 blocker: 1; APP 5'UTR act: 0; NF-kB expr up: 0.96

Results for O=C1CCn2nc(-c3ccc(Cl)cc3)cc2N1 ?
STAT3 activator: 111; STAT1 act: 136*; STAT3 inh: -13; STAT1 blocker: -38; APP 5'UTR act: 64; NF-kB expr up: 2.7

How did OC1(c2cccc(C(F)(F)F)c2)CCN(c2ncnc3c2[nH]c2ccccc23)CC1 do in these assays?
STAT3 activator: 119; STAT1 act: 75; STAT3 inh: -15; STAT1 blocker: 27; APP 5'UTR act: 18; NF-kB expr up: 0.35

How did Cc1cccc(NC(=S)c2nc3ccccc3s2)c1 do in these assays?
STAT3 activator: 134*; STAT1 act: 143*; STAT3 inh: -31; STAT1 blocker: -48; APP 5'UTR act: 205*; NF-kB expr up: 3.9*

How did NC(=O)C1CCN(C(=O)Nc2ccccc2)CC1 do in these assays?
STAT3 activator: 102; STAT1 act: 107; STAT3 inh: 1; STAT1 blocker: -2; APP 5'UTR act: 11; NF-kB expr up: 0.92

Results for CC(=O)Nc1ccc(C(=O)OCCC(C)C)cc1 ?
STAT3 activator: 97; STAT1 act: 129*; STAT3 inh: 6; STAT1 blocker: -32; APP 5'UTR act: 6; NF-kB expr up: 1.4

What do the screens show for `COc1ccc2o/c(=N/NC(=O)c3cccs3)c(C(N)=O)cc2c1`?
STAT3 activator: 107; STAT1 act: 138*; STAT3 inh: 5; STAT1 blocker: -42; APP 5'UTR act: 43; NF-kB expr up: 0.61

What do the screens show for `CCOC(=O)c1ccc(NC(=O)c2cn(-c3ccccc3)nc2-c2ccncc2)cc1`?
STAT3 activator: 124; STAT1 act: 95; STAT3 inh: -24; STAT1 blocker: 6; APP 5'UTR act: 2; NF-kB expr up: 0.49

Results for CCc1ccc(NC(=O)COc2ccc(F)cc2C(=O)c2cnn(-c3ccccc3)c2)cc1 ?
STAT3 activator: 133; STAT1 act: 130*; STAT3 inh: -46; STAT1 blocker: -33; APP 5'UTR act: 49; NF-kB expr up: 1.2

How did Nc1nc(CSC(=S)N2CCOCC2)nc(Nc2ccccc2)n1 do in these assays?
STAT3 activator: 122; STAT1 act: 131*; STAT3 inh: -22; STAT1 blocker: -35; APP 5'UTR act: 42; NF-kB expr up: 1.7

Results for Cc1cc(C(=O)CSc2nncs2)c(C)n1-c1c(C)n(C)n(-c2ccccc2)c1=O ?
STAT3 activator: 96; STAT1 act: 107; STAT3 inh: 13; STAT1 blocker: -8; APP 5'UTR act: -5; NF-kB expr up: 1.2

Results for S=C1NC(c2cccs2)=CC(c2ccc(Br)cc2)N1 (centres undefined) ?
STAT3 activator: 115; STAT1 act: 94; STAT3 inh: -13; STAT1 blocker: 7; APP 5'UTR act: 12; NF-kB expr up: 4*

Results for CCc1c(C)nc2cc(-c3ccc(OC)cc3)[nH]n2c1=O ?
STAT3 activator: 107; STAT1 act: 130*; STAT3 inh: -2; STAT1 blocker: -33; APP 5'UTR act: 112; NF-kB expr up: 2.3

How did CCOC(=O)c1c(NC(=O)COC(=O)C2CC2C)sc(C)c1C (centres undefined) do in these assays?
STAT3 activator: 102; STAT1 act: 98; STAT3 inh: -3; STAT1 blocker: 2; APP 5'UTR act: 0; NF-kB expr up: 0.9

What do the screens show for `O=C(CCS(=O)(=O)c1ccccc1)Nc1ccccc1F`?
STAT3 activator: 98; STAT1 act: 105; STAT3 inh: 10; STAT1 blocker: -7; APP 5'UTR act: 4; NF-kB expr up: 1.3

How did O=C(N/N=C\c1ccc(Oc2ccccc2)cc1)c1csnn1 do in these assays?
STAT3 activator: 91; STAT1 act: 137*; STAT3 inh: 15; STAT1 blocker: -40; APP 5'UTR act: 5; NF-kB expr up: 7.5*

How did CCC(=O)Nc1cccc(NC(=S)NC(=O)c2cccs2)c1 do in these assays?
STAT3 activator: 109; STAT1 act: 132*; STAT3 inh: -11; STAT1 blocker: -36; APP 5'UTR act: 32; NF-kB expr up: 1.8

Results for COc1cc(S(=O)(=O)n2nnc3ccccc32)c(OC)cc1Cl ?
STAT3 activator: 86; STAT1 act: 80; STAT3 inh: 18; STAT1 blocker: 35*; APP 5'UTR act: -5; NF-kB expr up: 1.4

What do the screens show for `Cc1ccc(C(=O)NCC(=O)NCC(=O)OCC(=O)c2cccs2)cc1`?
STAT3 activator: 101; STAT1 act: 106; STAT3 inh: -2; STAT1 blocker: -6; APP 5'UTR act: 5; NF-kB expr up: 1.1

What do the screens show for `Cc1ccc(/C=C/C(=O)Nc2nccs2)o1`?
STAT3 activator: 100; STAT1 act: 148*; STAT3 inh: 2; STAT1 blocker: -54; APP 5'UTR act: 79; NF-kB expr up: 3.2

How did COc1ccc(N=c2oc3ccccc3cc2C(=O)Nc2ccccn2)cc1OC do in these assays?
STAT3 activator: 104; STAT1 act: 137*; STAT3 inh: 1; STAT1 blocker: -40; APP 5'UTR act: 19; NF-kB expr up: 1.7

What do the screens show for `CCCCN(C)C(=S)Nc1ccsc1C(=O)OC`?
STAT3 activator: 97; STAT1 act: 100; STAT3 inh: 11; STAT1 blocker: -1; APP 5'UTR act: 3; NF-kB expr up: 1.2

What do the screens show for `Clc1ccccc1N/N=C/c1ccc2c(c1)OCO2`?
STAT3 activator: 106; STAT1 act: 135*; STAT3 inh: -3; STAT1 blocker: -39; APP 5'UTR act: 114; NF-kB expr up: 3.1
